Published values pooled from the literature.
Each line is one published result; the experiments were not run side by side.
Oprd1: Delta-type opioid receptor (Oprd1, Rattus norvegicus, UniProt P33533)
CTSB: Cathepsin B (CTSB, Homo sapiens, UniProt P07858)
HTR7: 5-hydroxytryptamine receptor 7 (HTR7, Homo sapiens, UniProt P34969)

N=C(N)NCCC[C@@H]1NC(=O)[C@H](Cc2ccc(O)cc2)NC(=O)[C@@H](CCCCN)NC(=O)[C@@H](Cc2ccccc2)NC1=O — Ki (Oprd1; ligand displacement; radioligand; cell membranes): > 10000 nM
CCCCCCCCCCCCCCCCOC[C@H](COP(=O)([O-])OCC[N+](C)(C)C)OC(C)=O — IC50 (Platelet-activating factor receptor (PTAFR, Homo sapiens, UniProt P25105); ligand displacement; radioligand): 0.27 nM
CN(C(=O)[C@H](Cc1ccccc1)NC(=O)[C@@H](NC(=O)OCc1ccccc1)C(C)(C)C)N(C#N)CCC(N)=O — Ki (CTSB; enzyme activity; inhibitor): 75 nM
C[C@H](N)Cn1ncc2ccc3c(c21)CCCO3 — Ki (HTR7; ligand displacement; radioligand): 1160 nM
CC(C)C[C@H](NC(=O)[C@H](CCCCN)NC(=O)[C@@H]1CCCN1C(=O)[C@@H](N)CCCNC(=N)N)C(=O)N[C@@H](CCCCN)C(=O)O — Ki (HTR7; cell-free assay; radioligand): > 10000 nM
CCc1cccc(C)c1C[C@H](NC(=O)[C@@H](CCCNC(=N)N)NC(=O)[C@@H](N)Cc1c(C)cc(O)cc1C)C(=O)N[C@@H](CCCCN)C(N)=O — Ki (Oprd1; ligand displacement; radioligand; cell membranes): 50 nM
CC(C)C[C@H]1C(=O)N2CCC[C@H]2[C@]2(O)O[C@](NC(=O)[C@@H]3C=C4c5cccc6[nH]c(Br)c(c56)C[C@H]4N(C)C3)(C(C)C)C(=O)N12 — Ki (HTR7; ligand displacement; radioligand; cell membranes): 143 nM
CC[C@H](C)[C@H](NC(=O)[C@H](CCCNC(=N)N)NC(=O)[C@H](CC(C)C)NC(=O)[C@@H](N)Cc1ccccc1)C(=O)N[C@@H](CCCNC(=N)N)C(=O)N1CCC[C@H]1C(=O)N[C@@H](CCCCN)C(=O)O — Ki (HTR7; cell-free assay; radioligand): > 10000 nM
c1cncc(C2C3CCN2CC3)c1 (stereo not drawn) — Ki (Neuronal acetylcholine receptor subunit alpha-4/beta-2 (Mus musculus, UniProt O70174+Q9ERK7); ligand displacement; radioligand; cell membranes): 7.42 nM
COc1cc2oc(-c3ccc(O)c(O)c3)cc(=O)c2c(O)c1O — Ki (Genome polyprotein, protease (ZIKV, UniProt A0A024B7W1); enzyme activity; inhibitor): 4500 nM
Cc1cc(O)cc(C)c1C[C@H](N)C(=O)N1CCc2ccc(Cc3ccc(N)cc3)cc2C1 — Ki (Oprd1; ligand displacement; radioligand; cell membranes): 3.1 nM
Cc1cc(O)cc(C)c1C[C@H](C)C(=O)N[C@@H]1C/C=C/CC[C@@H](C(N)=O)NC(=O)[C@H](Cc2ccccc2)NC(=O)[C@H](Cc2ccccc2)NC1=O — Ki (Oprd1; ligand displacement; radioligand; cell membranes): 35.3 nM
Cc1ccccc1Cc1ccc2c(c1)CN(C(=O)[C@@H](N)Cc1c(C)cc(O)cc1C)CC2 — Ki (Oprd1; ligand displacement; radioligand; cell membranes): 5.8 nM
Cc1cc(O)cc(C)c1C[C@H](N)C(=O)N[C@H](CCCNC(=N)N)C(=O)N[C@@H](Cc1c[nH]c2ccccc12)C(=O)N[C@@H](CCCCN)C(N)=O — Ki (Oprd1; ligand displacement; radioligand; cell membranes): 186 nM
OC(c1ccc(F)cc1)C(F)(F)CCN1CCC(O)(c2ccc(Cl)cc2)CC1 (racemic) — Ki (HTR7; cell-free assay; radioligand): 2710 nM
CC[C@H](NC(=O)OCc1ccccc1)C(=O)N[C@H](C(=O)N[C@@H](CC(C)C)C(=O)N(C)N(C#N)CCC(N)=O)C(C)(C)C — Ki (CTSB; enzyme activity; inhibitor): 28.8 nM
Cc1cc(O)cc(C)c1C[C@H](N)C(=O)N[C@@H]1CCN(C(=O)c2ccccc2)c2ccc(Cc3cnc4ccccc4c3)cc21 — Kb (Oprd1; GTPγS binding; antagonist; cell membranes): 8 nM
COC1=C(N)C(=O)c2nc(-c3nc(C(=O)O)c(C)c(-c4ccc(OC)c(OC)c4O)c3N)ccc2C1=O — Ki (Sentrin-specific protease 1 (SENP1, Homo sapiens, UniProt Q9P0U3); enzyme activity; inhibitor; fluorescence): 138 nM
